For 41 compounds, IC50 results are on record in ChEMBL document CHEMBL3865837, “Chemical Constituents of the Rhizomes of Bletilla formosana and Their Potential Anti-inflammatory Activity” (J Nat Prod, 2016).

The nature of test [1]: Antiinflammatory activity in human neutrophils assessed as inhibition of FMLP/cytochalasin B-induced superoxide anion generation by measuring superoxide dismutase-inhibitable reduction of ferricytochrome c preincubated for 5 mins followed by FMLP/cytochalasin B-induction by spectrophotometric analysis. The settings on record: Neutrophil. It counts as functional, cell-based. The essentials:
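Neutrophils isolated from healthy donor venous blood (20−30 years old) by dextran sedimentation, Ficoll Hypaque centrifugation and hypotonic erythrocyte lysis, kept at 4 °C in Ca2+-free HBSS pH 7.4. Cells (6 × 10^5 cells/mL) with 0.5 mg/mL ferricytochrome c and 1 mM Ca2+, 37 °C 2 min; compound or 0.1% DMSO 5 min; CB 1 μg/mL 3 min; FMLP 100 nM. A550 followed continuously, ±SOD 100 U/mL; IC50, mean ± SEM, n = 3 or 4.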

The nature of test [2]: Antiinflammatory activity in human neutrophils assessed as inhibition of fMLP/CB-induced elastase release using MeO-Suc-Ala-Ala-Pro-Val-p-nitroanilide as elastase substrate preincubated for 5 mins followed by fMLP/CB-induction. The settings on record: Neutrophil. It counts as functional, cell-based. Put shortly: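 Donor neutrophils (dextran/Ficoll/hypotonic lysis, held at 4 °C in Ca2+-free HBSS pH 7.4) at 6 × 10^5 cells/mL, equilibrated with 100 μM MeO-Suc-Ala-Ala-Pro-Val-p-nitroanilide at 37 °C for 2 min. Compound or 0.1% DMSO vehicle added for 5 min, then activated with FMLP 100 nM plus CB 0.5 μg/mL. A405 read continuously. IC50 given as mean ± SEM, n = 3 or 4.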

As usually defined, the IC50 is the concentration that gives 50% inhibition.

Structures are written as SMILES.

As for `COc1cc2ccc3cc(O)ccc3c2c(OC)c1O`, the figures for the IC50 in test [1] and in test [2] were 2600 nM and 4900 nM, respectively.

As for `COc1c(Cc2ccc(O)cc2)c(O)c(Cc2ccc(O)cc2)c2c1-c1ccc(O)cc1CC2`, the IC50 in test [1] stood at 1100 nM; in test [2], 1800 nM.

Consider `COc1cc(O)c(Cc2ccc(O)cc2)c(CCc2cccc(O)c2)c1Cc1ccc(O)cc1`, for which the 50% inhibitory concentration (IC50) in test [1] and in test [2] was 700 nM each time.

Turning to `COc1cc(O)cc(CCc2cccc(O)c2)c1Cc1ccc(O)cc1`, the half-maximal inhibitory concentration (IC50) in test [1] came out at 1700 nM; in test [2], 2800 nM.

For the compound `COc1cc(O)c(-c2c(O)cc3c(c2OC)-c2ccc(O)cc2CC3)c2c1-c1ccc(O)cc1CC2`, the IC50 in test [1] stood at 1800 nM; in test [2], 1400 nM.

On to `COc1cc(O)cc(CCc2ccccc2)c1`, for which the IC50 in test [1] is 6500 nM; in test [2], more than 10000 nM.

On to `COc1cc(O)c(Cc2ccc(O)cc2)c2ccc3cc(O)ccc3c12`, for which the IC50 in test [1] is 500 nM; in test [2], 900 nM.

Regarding `CC(C)C[C@@](O)(CC(=O)OCc1ccc(O[C@@H]2O[C@H](CO)[C@@H](O)[C@H](O)[C@H]2O)cc1)C(=O)OCc1ccc(O[C@@H]2O[C@H](CO)[C@@H](O)[C@H](O)[C@H]2O)cc1`, the IC50 in test [1] and in test [2] was more than 10000 nM each time.

As to `COc1cc(O)cc(CCc2cccc(O)c2)c1-c1c(OC)cc(O)c2c1CCc1cc(O)ccc1-2`, the figures for the half-inhibitory concentration (IC50) in test [1] and in test [2] were 400 nM and 600 nM, respectively.

As for `COc1cc(O)cc2c1-c1cc(-c3c(O)cc(OC)c4c3ccc3cc(O)ccc34)c(O)cc1CC2`, the IC50 is 4200 nM in test [1] and 1200 nM in test [2].

With `COc1cc(CCc2cccc(O)c2)cc(O)c1-c1c(O)cc(OC)c2c1CCc1cc(O)ccc1-2`, the IC50 in test [1] was 4900 nM; in test [2], more than 10000 nM.

Take `COc1cc2c(ccc3cc(O)c(OC)c(OC)c32)cc1O`: the half-inhibitory concentration (IC50) was 2000 nM in test [1] and 2100 nM in test [2].

As for `COc1cc(O)c(Cc2ccc(O)cc2)c2c1-c1ccc(O)cc1CC2`, the IC50 in test [1] was 200 nM; in test [2], 2000 nM.

On to `CCOCc1ccc(O)cc1`, for which the IC50 in test [1] and in test [2] was more than 10000 nM each time.

With `COc1cc(O)cc2c1-c1cc(-c3c(O)cc(OC)c4c3CCc3cc(O)ccc3-4)c(O)cc1CC2`, the IC50 in test [1] turned out to be 1500 nM; in test [2], 500 nM.

In the case of `COc1c(O)cc2ccc3c(Cc4ccc(O)cc4)c(O)ccc3c2c1OC`, the half-inhibitory concentration (IC50) worked out at 1400 nM in test [1] and 1300 nM in test [2].

As to `COc1c(O)c(-c2c(O)c(OC)c(OC)c3c2CCc2cc(O)ccc2-3)c2c(c1OC)-c1ccc(O)cc1CC2`, the IC50 is 2500 nM in test [1] and more than 10000 nM in test [2].

In the case of `COc1cc2c(cc1O)CCc1cc(O)c(OC)c(OC)c1-2`, the values for the IC50 in test [1] and in test [2] were 200 nM and 5700 nM, respectively.

Turning to `COc1cccc(CCc2c(Cc3ccc(O)cc3)c(O)cc(OC)c2Cc2ccc(O)cc2)c1`, the figures for the half-inhibitory concentration (IC50) in test [1] and in test [2] were 6300 nM and 4200 nM, respectively.

Regarding `COc1cc2c(ccc3c(-c4c(O)cc(OC)c5c4ccc4cc(O)ccc45)c(O)cc(OC)c32)cc1O`, the results for the IC50 in test [1] and in test [2] were 1900 nM and 1700 nM, respectively.

For `COc1cc(CCc2cccc(O)c2)cc(O)c1Cc1ccc(O)cc1`, the IC50 is 2200 nM in test [1] and 900 nM in test [2].

As to `COc1cc2c(cc1O)CCc1c(-c3c(O)cc(OC)c4c3CCc3cc(O)ccc3-4)c(O)cc(OC)c1-2`, the half-maximal inhibitory concentration (IC50) came out at 2400 nM in test [1] and 700 nM in test [2].

For the compound `COc1cc2ccc3c(-c4c(O)cc(OC)c5c4ccc4cc(O)c(OC)cc45)c(O)cc(OC)c3c2cc1O`, the IC50 in test [1] worked out at 2800 nM; in test [2] it was 1600 nM.

`COc1cc(O)c(Cc2ccc(O)cc2)c(CCc2cccc(O)c2)c1`: the IC50 in test [1] was 3600 nM; in test [2], 2200 nM.

As to `COc1cc(CCc2cccc(O)c2)c(Cc2ccc(O)cc2)c(O)c1Cc1ccc(O)cc1`, the IC50 in test [1] and in test [2] was 1100 nM throughout.

For the compound `COc1cc(O)c(-c2c(O)c(Cc3ccc(O)cc3)c3c(c2OC)-c2ccc(O)cc2CC3)c2c1-c1ccc(O)cc1CC2`, the concentration for half-maximal inhibition (IC50) is 200 nM in test [1] and 400 nM in test [2].

Consider `COc1c(Cc2ccc(O)cc2)c(O)cc2c1-c1ccc(O)cc1CC2`, for which the IC50 was determined as 200 nM in test [1] and 2000 nM in test [2].

In the case of `COc1c(O)c(Cc2ccc(O)cc2)c2ccc3cc(O)ccc3c2c1OC`, the IC50 in test [1] was determined as 1600 nM; in test [2] it was 1900 nM.

In the case of `COc1cc2c(ccc3c(-c4c(O)cc(OC)c5c4ccc4cc(O)c(OC)cc45)c(O)cc(OC)c32)cc1O`, the IC50 came out at 1500 nM in test [1] and 300 nM in test [2].

`CC[C@@H](CC[C@@H](C)[C@H]1CC[C@H]2[C@@H]3CC=C4C[C@@H](O[C@@H]5O[C@H](CO)[C@@H](O)[C@H](O)[C@H]5O)CC[C@]4(C)[C@H]3CC[C@]12C)C(C)C`: the IC50 in test [1] and in test [2] was more than 10000 nM each time.

With `COc1cccc(CCc2cc(O)cc(OC)c2)c1`, the IC50 in test [1] was 6500 nM; in test [2], more than 10000 nM.

Take `COc1cc(O)cc2c1-c1ccc(O)cc1CC2`: the half-inhibitory concentration (IC50) in test [1] was 400 nM; in test [2], more than 10000 nM.

Consider `COC1=CC(=O)C2=C(CCc3cc(O)ccc32)C1=O`, for which the IC50 in test [1] and in test [2] was more than 10000 nM each time.

Turning to `O=Cc1ccc(O)cc1` [4-HYDROXYBENZALDEHYDE], the half-inhibitory concentration (IC50) in test [1] was more than 10000 nM; in test [2] it was 3300 nM.

As for `COc1cc(O)cc(CCc2cccc(O)c2)c1` [BATATASIN III], the IC50 in test [1] is 900 nM; in test [2], 4700 nM.

`COc1cc(O)c(-c2c(O)cc(OC)c3c2ccc2cc(O)ccc23)c2ccc3cc(O)ccc3c12` [CIRRHOPETALANTHIN]: the half-inhibitory concentration (IC50) in test [1] worked out at 1400 nM; in test [2] it was 600 nM.

Consider `COc1cc(O)c(-c2c(O)cc(OC)c3c2ccc2cc(O)ccc23)c2c1-c1ccc(O)cc1CC2` [CIRRHOPETALANTHRIN], for which the IC50 in test [1] is 900 nM; in test [2], 600 nM.

Regarding `COc1c(O)cc2c(c1OC)-c1ccc(O)cc1CC2` [ERIANTHRIDIN], the values for the half-maximal inhibitory concentration (IC50) in test [1] and in test [2] were 300 nM and 2000 nM, respectively.

On to `COc1cc(O)cc(CCc2ccc(O)c(OC)c2)c1` [GIGANTOL], for which the 50% inhibitory concentration (IC50) worked out at 2100 nM in test [1] and 3200 nM in test [2].

`CC[C@H](Nc1ncnc2[nH]cnc12)c1nc2cccc(F)c2c(=O)n1-c1ccccc1` [IDELALISIB]: the half-inhibitory concentration (IC50) in test [1] came out at 100 nM; in test [2], 300 nM.

Regarding `COc1c(O)cc2ccc3cc(O)ccc3c2c1OC` [NUDOL], the IC50 in test [1] is 1700 nM; in test [2], more than 10000 nM.
